Converted amounts (≈) assume the structure as drawn. Values belong to the compound of their own block, whether it stands above or below them.
Legend:
HUVECs tube formation = test: Endothelial cell tube formation assay; format: cell-based, human
In short: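 HUVECs grown in ECM-2 were trypsinized and resuspended in basal medium with 0.1% BSA. 5 × 10^4 cells were seeded onto tube-formation matrix plates with test compound or suramin as positive control, for 4–6 h at 37°C, 5% CO2. After HBSS washes, tube junctions were counted at ×4 and expressed as percentage inhibition.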

[1] = tested on: VEGF, MMP-9 and NF-κB expression in HepG2 cells; test: Western blot analysis of VEGF, MMP-9 and NF-κB; format: cell-based, human; conditions: 6.25 μg/mL, P < 0.05
[2] = tested on: microvessel outgrowth from rat aortic rings; test: Ex vivo rat aortic ring assay; conditions: 12.5 μg/mL, day 5, not significantly different from suramin
In short: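 Thoracic aortas from 10–12-week male Sprague Dawley rats were rinsed in HBSS with 2.5 µg/mL amphotericin B, cleaned and cut into 1 mm rings. Rings were embedded in fibrinogen (3 mg/mL)/thrombin gel in serum-free M199 with aprotinin, then fed M199 with 20% HIFCS and additives at 37°C, 5% CO2. Test compound ran 1.56–12.5 µg/mL, suramin positive, 1% DMSO negative. Day-5 sprouting area was measured (×4) in three experiments, six replicates each, as mean ± SD.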

HepG2 cells = test: MTT cell proliferation inhibition, HepG2; format: cell-based; conditions: Homo sapiens, HepG2, 72 h, read-out: IC50±SD
In short: (§1)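 HepG2 (passage 4–7), HUVEC and WRL68 cells (1 × 10^4) were exposed to test compound for 72 h, with 1% DMSO as negative control. Then 20 µL MTT (5 mg/mL in PBS) was added for 5 h at 37°C, 5% CO2. Absorbance was read at 570 nm against 630 nm reference, and viability expressed as percent of untreated cells. Triplicates were run and the experiment repeated three times.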

[3] = tested on: chick chorioallantoic membrane neovascularization; test: Chorioallantoic membrane; format: in vivo, chicken; conditions: 24 h, 6.25 and 12.5 μg/mL (Figure 3 legend)
In short: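 On fertilized eggs incubated from day 5 at 37°C in constant humidity, 5 mL albumin was aspirated and the eggs laid horizontally to detach the CAM. Test compound in 1.2% agarose disks went onto the CAM through a shell window, with agarose-only disks as negative control. The window was taped and eggs incubated 24 h. Vessels were counted from dissecting-microscope photographs as mean count per CAM.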

[4] = tested on: human umbilical vein endothelial cells (HUVEC); test: MTT cell proliferation inhibition, HUVEC; format: cell-based; conditions: 72 h
In short: as §1

WRL68 cells = test: MTT cell proliferation inhibition, WRL68; format: cell-based; conditions: Homo sapiens, WRL68, 72 h, read-out: IC50±SD
In short: as §1

[5] = tested on: angiogenesis-related proteins of HepG2 cells; test: Human cytokine; format: cell-based; conditions: HepG2, 6.25 μg/mL, cytokine array
In short: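 HepG2 cells were exposed to 6.25 µg/mL test compound. Samples with a biotinylated detection-antibody cocktail were bound to a membrane antibody array of angiogenesis proteins carrying duplicate spots. Detection used streptavidin-HRP chemiluminescence on X-ray film with densitometry. Values are fold change versus untreated cultures.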

HepG2 cells migration = test: Cell migration; format: cell-based, human; conditions: HepG2, 6.25, 12.5, 25 μg/mL, up to 96 h; untreated closed after 96 h
In short: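 Confluent HepG2 monolayers were scratched and exposed to 6.25, 12.5 or 25 µg/mL test compound, with images taken at 0, 12, 24, 30, 48, 54, 72, 78 and 96 h. Gap distances were measured by inverted microscopy (×20), using ten fields per treatment and at least 10 readings per field. Cell-free area gave percentage wound closure.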

[6] = Homo sapiens, HUVEC, read-out: inhibition of endothelial tube formation

SMILES: Cc1ccc(C(=O)Nc2ccc(S(=O)(=O)O)c3cc(S(=O)(=O)O)cc(S(=O)(=O)O)c23)cc1NC(=O)c1cccc(NC(=O)Nc2cccc(C(=O)Nc3cc(C(=O)Nc4ccc(S(=O)(=O)O)c5cc(S(=O)(=O)O)cc(S(=O)(=O)O)c45)ccc3C)c2)c1 [Suramin, reference compound]
inhibition at 100 µg/mL (HUVECs tube formation; [6]): 96%

IC50 (HepG2 cells): 6.2 ± 0.7 mg/L (≈ 28.4 µM)
SMILES: C/C1=C\CC(C)(C)/C=C/C(=O)/C(C)=C/CC1 [ZER, zerumbone]
Matrix metalloproteinase-9 (MMP-9) expression [1]: downregulation | NF-κB expression [1]: downregulation | VEGF expression [1]: downregulation | inhibition of neovascularization [2]: almost complete inhibition | effect on CAM vasculature [3]: vascular regression | IC50 ([4]; Homo sapiens, read-out: IC50±SD, HUVEC, MTT, 72 h): > 50 mg/L | IC50±SD ([4]; MTT): 62.0 ± 1.3 mg/L (≈ 284 µM) | effect on endothelial tube network (HUVECs tube formation; HUVECs, 3.125 μg/mL): reduced the intensity of network structures and caused the formation of incomplete and broken tubules | inhibition at 12.5 µg/mL (HUVECs tube formation; [6]): 89% | IC50 (WRL68 cells): 150 ± 0.4 mg/L (≈ 687 µM) | MMP expression [5]: inhibited expression | VEGF expression [5]: inhibited expression | angiogenin expression [5]: inhibited expression | angiopoietin expression [5]: inhibited expression | endostatin expression [5]: increasing expression | thrombospondin expression [5]: increasing expression | scratch wound closure (HepG2 cells migration): not scratch closure
